How the values were obtained:
[1] = target: T1, 5-hydroxytryptamine receptor 1A (Homo sapiens, UniProt P08908); experiment: Displacement of [3H]-8-OH-DPAT from human 5-HT1A receptor expressed in HEK293 cell membranes after 1 hr by microbeta counting method
T1 sequence (P08908 whole entry): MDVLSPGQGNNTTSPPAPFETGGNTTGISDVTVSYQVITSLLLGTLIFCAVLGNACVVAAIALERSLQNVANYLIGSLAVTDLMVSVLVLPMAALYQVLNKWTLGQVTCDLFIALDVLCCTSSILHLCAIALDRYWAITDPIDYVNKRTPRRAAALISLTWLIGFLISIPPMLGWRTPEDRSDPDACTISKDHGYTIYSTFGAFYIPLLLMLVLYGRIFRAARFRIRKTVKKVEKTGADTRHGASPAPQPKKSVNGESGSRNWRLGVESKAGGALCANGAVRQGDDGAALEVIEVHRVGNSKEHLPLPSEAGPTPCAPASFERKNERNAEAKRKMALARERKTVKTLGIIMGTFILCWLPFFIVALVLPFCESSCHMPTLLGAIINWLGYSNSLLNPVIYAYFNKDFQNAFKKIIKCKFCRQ

[2] = target: 5-hydroxytryptamine receptor 7 (Homo sapiens, UniProt P34969); experiment: Displacement of [3H]-5-carboxamidotryptamine from human 5-HT7B receptor expressed in HEK293 cell membranes after 1 hr by microbeta counting method
Sequence of 5-hydroxytryptamine receptor 7 (P34969 whole entry): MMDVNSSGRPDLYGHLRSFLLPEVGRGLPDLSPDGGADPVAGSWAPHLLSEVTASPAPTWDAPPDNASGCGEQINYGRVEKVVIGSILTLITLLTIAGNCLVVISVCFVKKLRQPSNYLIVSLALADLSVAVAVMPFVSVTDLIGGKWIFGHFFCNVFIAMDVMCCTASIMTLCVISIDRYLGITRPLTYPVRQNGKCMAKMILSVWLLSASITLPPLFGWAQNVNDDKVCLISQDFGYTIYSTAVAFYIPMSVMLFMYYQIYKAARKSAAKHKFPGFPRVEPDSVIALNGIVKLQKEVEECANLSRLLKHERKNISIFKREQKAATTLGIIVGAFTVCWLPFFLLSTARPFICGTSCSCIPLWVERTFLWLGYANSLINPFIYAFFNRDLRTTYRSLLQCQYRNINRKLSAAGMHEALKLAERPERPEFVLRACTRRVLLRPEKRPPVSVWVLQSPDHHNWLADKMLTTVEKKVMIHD

D(2) dopamine receptor = D(2) dopamine receptor (Homo sapiens, UniProt P14416); experiment: Displacement of [3H]-raclopride from human D2L receptor expressed in HEK293 cell membranes after 1 hr by microbeta counting method
Sequence of D(2) dopamine receptor (P14416 whole entry): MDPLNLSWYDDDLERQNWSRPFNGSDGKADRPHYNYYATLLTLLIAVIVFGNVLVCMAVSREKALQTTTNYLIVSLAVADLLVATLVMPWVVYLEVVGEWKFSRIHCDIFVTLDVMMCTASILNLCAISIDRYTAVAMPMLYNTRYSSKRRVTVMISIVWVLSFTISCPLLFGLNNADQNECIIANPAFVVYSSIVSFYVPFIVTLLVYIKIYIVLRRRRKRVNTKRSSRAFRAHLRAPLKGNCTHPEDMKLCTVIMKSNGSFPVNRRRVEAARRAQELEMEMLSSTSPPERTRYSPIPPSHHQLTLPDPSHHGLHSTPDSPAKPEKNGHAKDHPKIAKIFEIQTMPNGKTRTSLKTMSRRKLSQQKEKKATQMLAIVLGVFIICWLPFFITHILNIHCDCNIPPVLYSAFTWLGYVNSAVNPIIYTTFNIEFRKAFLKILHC

HepG2 [3] = experiment: Cytotoxicity against human HepG2 cells assessed as reduction in cell viability at 1 uM after 72 hrs by MTS assay; assay type: cell-based; conditions: hepg2, 72 h
In short: (§1)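 Viability by MTS, absorbance at 490 nm, after 72 h exposure at 0.1–100 μM; doxorubicin 1 μM as positive control. HepG2 only: CCCP 10 μM as additional control. Significance versus negative control by one-way ANOVA with Bonferroni test.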

HEK293 [4] = experiment: Cytotoxicity against HEK293 cells assessed as reduction in cell viability at 1 uM after 72 hrs by MTS assay; assay type: cell-based; conditions: human, hek293, 72 h; in short: as §1
HEK293 [5] = experiment: Cytotoxicity against HEK293 cells assessed as reduction in cell viability at 100 uM after 72 hrs by MTS assay; assay type: cell-based; conditions: human, hek293, 72 h; in short: as §1
HEK293 [6] = experiment: Cytotoxicity against HEK293 cells assessed as reduction in cell viability at 0.1 to 10 uM after 72 hrs by MTS assay; assay type: cell-based; conditions: human, hek293, 72 h; in short: as §1
HepG2 [7] = experiment: Cytotoxicity against human HepG2 cells assessed as reduction in cell viability at 0.1 to 10 uM after 72 hrs by MTS assay; assay type: cell-based; conditions: hepg2, 72 h; in short: as §1
[8] = Half life in CD-1 mouse liver microsomes by UPLC-MS analysis; assay type: ADME, microsome; conditions: for t1/2: mouse, microsomes
In short: (§2)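 Mouse liver microsomes with NADPH regeneration system; incubation followed by UPLC-MS with ion fragmentation. Percent substrate remaining read after 120 min; t1/2 and hepatic intrinsic clearance calculated.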

HepG2 [9] = experiment: Cytotoxicity against human HepG2 cells assessed as reduction in cell viability at 100 uM after 72 hrs by MTS assay; assay type: cell-based; conditions: hepg2, 72 h; in short: as §1
[10] = Intrinsic clearance in CD-1 mouse liver microsomes by UPLC-MS analysis; assay type: ADME, microsome; conditions: read-out: CLH; in short: as §2
[11] = Metabolic stability in CD-1 mouse liver microsomes assessed as parent compound remaining after 120 mins by UPLC-MS analysis; assay type: ADME, microsome; conditions: 2 h; in short: as §2
[12] = Drug metabolism in CD-1 mouse liver microsomes after 120 mins by UPLC-MS analysis; assay type: ADME, microsome; conditions: for metabolised at 2 h: CD-1, mouse, liver microsomes, read-out: Drug metabolism; in short: as §2
Homo sapiens = species on record: Homo sapiens; experiment: Selectivity ratio of Ki for 5-HT1A receptor (unknown origin) to Ki for 5-HT7 receptor (unknown origin)
In short: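 Competition binding on membranes of HEK-293 cells stably expressing human 5-HT1A or 5-HT7b receptors. 5-HT1A used 2.5 nM [3H]-8-OH-DPAT at room temperature; 5-HT7b used 0.8 nM [3H]-5-CT at 37 °C. Both ran 1 h, with 10 μM 5-HT for nonspecific binding. Seven concentrations (10–10–10–4 M) were tested in triplicate, with filtration read-out.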

HEK293 [13] = experiment: Cytotoxicity against HEK293 cells assessed as reduction in cell viability after 72 hrs by MTS assay; conditions: human, hek293, 72 h
HepG2 [14] = experiment: Cytotoxicity against human HepG2 cells assessed as reduction in cell viability at 10 uM after 72 hrs by MTS assay; assay type: cell-based; conditions: hepg2, 72 h
In short: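 Cells exposed to test compound across 0.1–100 μM (four concentrations) for 72 h. Viability read by MTS assay, absorbance at 490 nm. Positive controls: doxorubicin 1 μM for both lines, plus CCCP 10 μM for HepG2 only. Significance versus negative control assessed by one-way ANOVA with Bonferroni's test.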

| Ki [1] [nM] | Ki [2] [nM] | Ki (D(2) dopamine receptor) [nM] | SMILES | also measured |
| --- | --- | --- | --- | --- |
| 378000 | 2080 | 20000 | CC1(c2ccc(F)cc2)NC(=O)N(CC(O)CN2CCN(Cc3ccccc3)CC2)C1=O (configuration not stated) |  |
|  |  |  | COc1cccc2c1C(=O)c1c(O)c3c(c(O)c1C2=O)C[C@@](O)(C(=O)CO)C[C@@H]3O[C@H]1C[C@H](N)[C@H](O)[C@H](C)O1 [DOXORUBICIN] | Activity (HepG2 [3]): Toxic; Activity (HEK293 [4]): Toxic |
| 489 | 125 | 2130 | COc1ccccc1N1CCN(CC(O)CN2C(=O)NC(C)(C)C2=O)CC1 (configuration not stated) |  |
| 1230 | 19 | 416 | CC1(c2cccc3ccccc23)NC(=O)N(CC(O)CN2CCN(c3ccccc3C#N)CC2)C1=O (configuration not stated) |  |
| 6220 | 3610 | 10100 | CC1(c2ccc(F)cc2)NC(=O)N(CC(O)CN2CCN(C(=O)c3ccccc3)CC2)C1=O (configuration not stated) |  |
| 129 | 3 | 264 | CC1(c2ccc3ccccc3c2)NC(=O)N(CC(O)CN2CCN(c3ccccc3C#N)CC2)C1=O (configuration not stated) |  |
| 128 | 3 | 153 | COc1ccccc1N1CCN(CC(O)CN2C(=O)NC(C)(c3ccc4ccccc4c3)C2=O)CC1 (configuration not stated) | Activity (HEK293 [5]): Toxic; Activity (HEK293 [6]): Non-Toxic; Activity (HepG2 [7]): Non-Toxic; t1/2 [8]: 1.04 h; Activity (HepG2 [9]): Toxic; CLint scaled [10]: 43.4 mL/min/kg; Stability [11]: 70%; metabolised at 2 h [12]: 65 to 70% |
| 5210 | 165 | 4350 | CC1(c2ccc(F)cc2)NC(=O)N(CC(O)CN2CCC(Oc3ccccc3)CC2)C1=O (configuration not stated) |  |
|  |  |  | CC1(c2ccc(F)cc2)NC(=O)N(CC(O)CN2CCN(C(c3ccccc3)c3ccccc3)CC2)C1=O (configuration not stated) | t1/2 [8]: 2.625 h; Ratio Ki (Homo sapiens): 71; CLint scaled [10]: 17.2 mL/min/kg; Stability [11]: 20% |
| 1550 | 888 | 5850 | CC1(c2ccc(F)cc2)NC(=O)N(CC(O)CN2CCc3ccccc3C2)C1=O (configuration not stated) |  |
| 1160 | 209 | 3430 | CC1(C)NC(=O)N(CC(O)CN2CCN(c3ccccc3C#N)CC2)C1=O (configuration not stated) |  |
| 413000 | 224 | 273 | CC1(c2cccc3ccccc23)NC(=O)N(CC(O)CN2CCN(C(c3ccccc3)c3ccccc3)CC2)C1=O (configuration not stated) |  |
| 5580 | 2170 | 5230 | CC1(c2ccc(F)cc2)NC(=O)N(CC(O)CN2CCN(Cc3cccc4ccccc34)CC2)C1=O (configuration not stated) |  |
|  |  |  | N#CC(C#N)=NNc1cccc(Cl)c1 [CARBONYL CYANIDE M-CHLOROPHENYLHYDRAZONE] | Activity (HEK293 [13]): Toxic; Activity (HepG2 [14]): Toxic |
| 326 | 5 | 256 | COc1ccccc1N1CCN(CC(O)CN2C(=O)NC(C)(c3cccc4ccccc34)C2=O)CC1 (configuration not stated) | Activity (HEK293 [5]): Toxic; Activity (HEK293 [6]): Non-Toxic; Activity (HepG2 [7]): Non-Toxic; half-life ([8]; CD-1, mouse, liver microsomes): 1.57 h; Activity (HepG2 [9]): Toxic; CLint scaled [10]: 29 mL/min/kg; Stability [11]: 40%; Drug metabolism ([12]; mouse, microsomes, 2 h): 40% |
| 21500 | 172 | 4120 | CC1(c2ccc(F)cc2)NC(=O)N(CC(O)CN2CCC(Oc3ccc(Cl)cc3)CC2)C1=O (configuration not stated) |  |
| 19 | 11 | 295 | CC1(c2ccc(F)cc2)NC(=O)N(CC(O)CN2CCN(c3cccc4ccccc34)CC2)C1=O (configuration not stated) | Activity (HEK293 [5]): Toxic; Activity (HEK293 [6]): Non-Toxic; Activity (HepG2 [7]): Non-Toxic; t1/2 [8]: 0.75 h; Activity (HepG2 [9]): Toxic; CLint scaled [10]: 60.3 mL/min/kg; Stability [11]: 65%; metabolised at 2 h [12]: 65 to 70% |
| 15100 | 824 | 1150 | CC1(C)NC(=O)N(CC(O)CN2CCN(C(c3ccccc3)c3ccccc3)CC2)C1=O (configuration not stated) |  |
